Measurements published in ChEMBL document CHEMBL2434944, “Novel acetamidothiazole derivatives: synthesis and in vitro anticancer evaluation” (Eur J Med Chem, 2013).

Key:
[1] = tested on: A498; test: Growth inhibition of human A498 cells assessed as cell growth at 10^-5 M after 48 hrs by sulforhodamine B assay relative to control; format: functional; settings: A498, 48 h, read-out: Activity
Method in brief: (§1)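 NCI-60 single-dose screen at 10^-5 M. Cells grown in RPMI 1640 with 5% FBS and 2 mM L-glutamine, plated at 5,000–40,000 cells/well according to doubling time, and preincubated 24 h at 37°C, 5% CO2. Compound dissolved in DMSO and added. Exposure 48 h. Adherent cells fixed with cold TCA (10% final), suspension cells with 16% final TCA. Read-out is 0.4% SRB staining, dye solubilised in 10 mM Tris, absorbance at 515 nm. Percent growth is calculated against the time-zero plate and untreated control.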

[2] = tested on: SR; test: Growth inhibition of human SR cells assessed as cell growth at 10^-5 M after 48 hrs by sulforhodamine B assay relative to control; format: functional; settings: read-out: Activity
Method in brief: (§2)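 NCI-60 single-dose screen, 10^-5 M final. Cells grown in RPMI 1640 with 5% FBS and 2 mM L-glutamine, seeded at 5,000–40,000 cells/well by doubling time. Preincubated 24 h at 37°C, 5% CO2. Compound in DMSO, diluted in medium with gentamicin, then 48 h exposure. Fixed with cold TCA, SRB stained, A515 read. Percent growth vs untreated control, time-zero plate corrected.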

[3] = tested on: SK-MEL-2; test: Growth inhibition of human SK-MEL-2 cells assessed as cell growth at 10^-5 M after 48 hrs by sulforhodamine B assay relative to control; format: functional; settings: SK-MEL-2, 48 h, read-out: Activity; method in brief: as §1
[4] = tested on: Malme-3M; test: Growth inhibition of human MALME-3M cells assessed as cell growth at 10^-5 M after 48 hrs by sulforhodamine B assay relative to control; format: functional; settings: read-out: Activity; method in brief: as §1
[5] = tested on: OVCAR-5; test: Growth inhibition of human OVCAR5 cells assessed as cell growth at 10^-5 M after 48 hrs by sulforhodamine B assay relative to control; format: functional; settings: OVCAR-5, 48 h, read-out: Activity; method in brief: as §1
[6] = tested on: HT-29; test: Growth inhibition of human HT-29 cells assessed as cell growth at 10^-5 M after 48 hrs by sulforhodamine B assay relative to control; format: functional; settings: HT-29, 48 h, read-out: Activity; method in brief: as §1
[7] = tested on: SK-MEL-5; test: Growth inhibition of human SK-MEL-5 cells assessed as cell growth at 10^-5 M after 48 hrs by sulforhodamine B assay relative to control; format: functional; settings: SK-MEL-5, 48 h, read-out: Activity; method in brief: as §1
[8] = biological target: Thymidylate synthase (Homo sapiens, UniProt P04818); test: Inhibition of human thymidylate synthase
Chain of Thymidylate synthase (P04818 whole entry): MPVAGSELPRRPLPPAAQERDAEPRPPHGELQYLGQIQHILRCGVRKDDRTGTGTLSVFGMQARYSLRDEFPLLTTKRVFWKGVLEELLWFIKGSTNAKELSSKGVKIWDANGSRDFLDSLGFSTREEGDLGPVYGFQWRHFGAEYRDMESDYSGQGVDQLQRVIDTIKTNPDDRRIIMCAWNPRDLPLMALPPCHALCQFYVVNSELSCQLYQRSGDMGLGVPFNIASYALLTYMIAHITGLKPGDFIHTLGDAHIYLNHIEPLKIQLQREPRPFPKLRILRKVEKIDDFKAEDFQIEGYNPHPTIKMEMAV

[9] = tested on: NCI-H460; test: Growth inhibition of human NCI-H460 cells assessed as cell growth at 10^-5 M after 48 hrs by sulforhodamine B assay relative to control; format: functional; settings: NCI-H460, 48 h, read-out: Activity; method in brief: as §1
[10] = tested on: SK-OV-3; test: Growth inhibition of human SKOV3 cells assessed as cell growth at 10^-5 M after 48 hrs by sulforhodamine B assay relative to control; format: functional; settings: SK-OV-3, 48 h, read-out: Activity; method in brief: as §1
[11] = biological target: Epidermal growth factor receptor (Homo sapiens, UniProt P00533); test: Inhibition of human EGFR
Chain of Epidermal growth factor receptor (P00533 whole entry): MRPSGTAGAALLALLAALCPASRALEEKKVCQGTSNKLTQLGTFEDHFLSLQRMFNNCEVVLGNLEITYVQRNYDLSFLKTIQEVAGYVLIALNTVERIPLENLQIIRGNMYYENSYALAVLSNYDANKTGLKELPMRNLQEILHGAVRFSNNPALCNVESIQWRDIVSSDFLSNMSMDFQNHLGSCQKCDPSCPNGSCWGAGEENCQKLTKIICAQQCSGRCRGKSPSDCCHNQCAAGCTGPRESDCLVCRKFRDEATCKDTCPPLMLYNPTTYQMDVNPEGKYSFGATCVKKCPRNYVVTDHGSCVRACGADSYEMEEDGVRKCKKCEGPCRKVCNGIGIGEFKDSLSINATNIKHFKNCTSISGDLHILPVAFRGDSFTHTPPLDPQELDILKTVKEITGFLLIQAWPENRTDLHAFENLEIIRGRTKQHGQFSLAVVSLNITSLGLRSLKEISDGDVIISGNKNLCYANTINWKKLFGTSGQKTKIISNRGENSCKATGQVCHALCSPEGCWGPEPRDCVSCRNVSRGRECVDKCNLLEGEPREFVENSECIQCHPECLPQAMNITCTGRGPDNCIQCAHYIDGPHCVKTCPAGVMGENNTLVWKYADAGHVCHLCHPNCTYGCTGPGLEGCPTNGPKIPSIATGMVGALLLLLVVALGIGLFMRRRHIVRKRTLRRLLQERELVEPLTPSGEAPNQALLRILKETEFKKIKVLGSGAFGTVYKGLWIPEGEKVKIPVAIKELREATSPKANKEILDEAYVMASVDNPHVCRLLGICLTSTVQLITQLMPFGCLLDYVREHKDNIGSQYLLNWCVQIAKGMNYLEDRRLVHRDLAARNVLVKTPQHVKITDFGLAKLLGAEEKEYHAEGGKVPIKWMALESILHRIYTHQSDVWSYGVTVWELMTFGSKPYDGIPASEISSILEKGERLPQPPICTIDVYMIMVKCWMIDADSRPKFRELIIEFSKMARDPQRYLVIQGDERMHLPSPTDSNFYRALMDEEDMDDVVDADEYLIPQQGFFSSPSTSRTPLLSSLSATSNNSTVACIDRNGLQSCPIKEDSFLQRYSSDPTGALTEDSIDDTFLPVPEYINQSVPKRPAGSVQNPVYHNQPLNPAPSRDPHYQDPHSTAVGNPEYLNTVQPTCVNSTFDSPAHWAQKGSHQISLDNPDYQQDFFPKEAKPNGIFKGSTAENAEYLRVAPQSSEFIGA

[12] = tested on: UACC-257; test: Growth inhibition of human UACC257 cells assessed as cell growth at 10^-5 M after 48 hrs by sulforhodamine B assay relative to control; format: functional; settings: UACC-257, 48 h, read-out: Activity; method in brief: as §2
[13] = tested on: HOP-62; test: Growth inhibition of human HOP62 cells assessed as cell growth at 10^-5 M after 48 hrs by sulforhodamine B assay relative to control; format: functional; settings: HOP-62, 48 h, read-out: Activity; method in brief: as §1
[14] = tested on: SN12C; test: Growth inhibition of human SN12C cells assessed as cell growth at 10^-5 M after 48 hrs by sulforhodamine B assay relative to control; format: functional; settings: read-out: Activity; method in brief: as §1
[15] = tested on: SK-MEL-28; test: Growth inhibition of human SK-MEL-28 cells assessed as cell growth at 10^-5 M after 48 hrs by sulforhodamine B assay relative to control; format: functional; settings: SK-MEL-28, 48 h, read-out: Activity; method in brief: as §1
[16] = tested on: SNB-19; test: Growth inhibition of human SNB19 cells assessed as cell growth at 10^-5 M after 48 hrs by sulforhodamine B assay relative to control; format: functional; settings: SNB-19, 48 h, read-out: Activity; method in brief: as §1
[17] = tested on: MCF7; test: Growth inhibition of human MCF7 cells assessed as cell growth at 10^-5 M after 48 hrs by sulforhodamine B assay relative to control; format: functional; settings: MCF7, 48 h, read-out: Activity; method in brief: as §1
[18] = tested on: BT-549; test: Growth inhibition of human BT549 cells assessed as cell growth at 10^-5 M after 48 hrs by sulforhodamine B assay relative to control; format: functional; settings: BT-549, 48 h, read-out: Activity; method in brief: as §1
[19] = tested on: M14; test: Growth inhibition of human M14 cells assessed as cell growth at 10^-5 M after 48 hrs by sulforhodamine B assay relative to control; format: functional; settings: M14, 48 h, read-out: Activity; method in brief: as §1
[20] = tested on: HCT-15; test: Growth inhibition of human HCT15 cells assessed as cell growth at 10^-5 M after 48 hrs by sulforhodamine B assay relative to control; format: functional; settings: HCT-15, 48 h, read-out: Activity; method in brief: as §1
[21] = tested on: SNB-75; test: Growth inhibition of human SNB75 cells assessed as cell growth at 10^-5 M after 48 hrs by sulforhodamine B assay relative to control; format: functional; settings: SNB-75, 48 h, read-out: Activity; method in brief: as §1
[22] = tested on: SW-620; test: Growth inhibition of human SW620 cells assessed as cell growth at 10^-5 M after 48 hrs by sulforhodamine B assay relative to control; format: functional; settings: SW-620, 48 h, read-out: Activity; method in brief: as §2
[23] = tested on: RXF 393; test: Growth inhibition of human RXF393 cells assessed as cell growth at 10^-5 M after 48 hrs by sulforhodamine B assay relative to control; format: functional; settings: RXF 393, 48 h, read-out: Activity; method in brief: as §1
[24] = tested on: T47D; test: Growth inhibition of human T47D cells assessed as cell growth at 10^-5 M after 48 hrs by sulforhodamine B assay relative to control; format: functional; settings: read-out: Activity; method in brief: as §2
[25] = biological target: T1, Cathepsin K (Homo sapiens, UniProt P43235); test: Inhibition of human cathepsin K
T1 sequence (P43235 whole entry): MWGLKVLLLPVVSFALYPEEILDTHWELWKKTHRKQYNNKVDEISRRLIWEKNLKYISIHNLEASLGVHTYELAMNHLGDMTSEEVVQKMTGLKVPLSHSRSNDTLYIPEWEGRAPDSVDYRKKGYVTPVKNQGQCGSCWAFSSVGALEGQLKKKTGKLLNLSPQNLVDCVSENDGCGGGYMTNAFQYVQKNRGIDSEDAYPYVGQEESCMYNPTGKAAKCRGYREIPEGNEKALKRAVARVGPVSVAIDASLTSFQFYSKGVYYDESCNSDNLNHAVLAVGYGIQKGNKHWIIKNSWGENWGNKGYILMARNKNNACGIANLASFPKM

[26] = tested on: PC-3; test: Growth inhibition of human PC3 cells assessed as cell growth at 10^-5 M after 48 hrs by sulforhodamine B assay relative to control; format: functional; settings: PC-3, 48 h, read-out: Activity; method in brief: as §1
[27] = tested on: TK-10; test: Growth inhibition of human TK10 cells assessed as cell growth at 10^-5 M after 48 hrs by sulforhodamine B assay relative to control; format: functional; settings: TK-10, 48 h, read-out: Activity; method in brief: as §2

Row | SMILES | growth at 10 µM [1] [%] | growth at 10 µM [2] [%] | growth at 10 µM [3] [%] | growth at 10 µM [4] [%] | growth at 10 µM [5] [%] | growth at 10 µM [6] [%] | growth at 10 µM [7] [%] | Ki [8] [µM] | growth at 10 µM [9] [%] | growth at 10 µM [10] [%] | Ki [11] [µM] | growth at 10 µM [12] [%] | growth at 10 µM [13] [%] | growth at 10 µM [14] [%] | growth at 10 µM [15] [%] | growth at 10 µM [16] [%] | growth at 10 µM [17] [%] | growth at 10 µM [18] [%] | growth at 10 µM [19] [%] | growth at 10 µM [20] [%] | other results
1 | N=c1scc(-c2ccccc2)n1CC(=O)N1CCOCC1 | 117 | 86.7 | 106 | 102 | 96.3 | 106 | 95.5 | 6.22 | 105 | 92.3 | 55.3 | 111 | 90 | 101 | 112 | 98.3 | 89.5 | 103 | 100 | 99.2 | growth at 10 µM [21]: 59.4%; growth at 10 µM [22]: 98%; growth at 10 µM [23]: 98.7%; growth at 10 µM [24]: 88.8%; Ki [25]: 49.8 µM; growth at 10 µM [26]: 81.3%; growth at 10 µM [27]: 132%
2 | N=c1scc(-c2ccc(Cl)cc2)n1CC(=O)N1CCOCC1 | 75.5 | 72.7 | 107 | 105 | 113 | 94.2 | 96.5 | 3.73 | 99.3 | 90 | 6.64 | 94.7 | 98.5 | 86.9 | 97.1 | 91.2 | 86.8 | 95.5 | 92.2 | 89.9 | growth at 10 µM [21]: 75.3%; growth at 10 µM [22]: 103%; growth at 10 µM [23]: 110%; growth at 10 µM [24]: 69.7%; Ki [25]: 44.9 µM; growth at 10 µM [26]: 79.2%; growth at 10 µM [27]: 85.9%
